Experiments:
[1] = species: Rattus norvegicus; experiment: (§1) Compound is evaluated for [3H]dopamine uptake inhibition in rat forebrain; format: functional
[2] = biological target: T1, Sodium-dependent dopamine transporter (Rattus norvegicus, UniProt P23977); experiment: Displacement of [3H]BTCP (1-[1-(2-benxo[b]thienyl)cyclohexyl]piperidine) from rat forebrain dopamine transporter
How it was run: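 Rat forebrain membranes (40000 g pellet) in 0.32 M sucrose/10 mM Tris·HCl pH 7.4. 0.4-0.6 nM [3H]BTCP incubated with test compound in 50 mM Na phosphate buffer, pH 7.4, for 90 min on ice. Nonspecific binding with 10 µM BTCP. Filtration, then scintillation counting. Six concentrations in triplicate, duplicate experiments on different preparations. IC50 taken as 50% inhibition of total binding.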

[3] = biological target: T1, Sodium-dependent dopamine transporter; experiment: Inhibition of [3H]cocaine binding to rat forebrain […]
How it was run: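 Rat forebrain membranes washed in 0.25 M sucrose/10 mM Na2HPO4 pH 7.4. […] Filtration with ice-cold saline wash, then scintillation counting. Six concentrations in triplicate, duplicate experiments on different preparations. IC50 taken as 50% inhibition of total binding.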

[4] = Ratio of IC50 of [3H]cocaine to that of dopamine; format: functional
[5] = biological target: Glutamate NMDA receptor; experiment: Ability to displace [3H]-TCP from rat brain homogenate; format: tissue-based
[6] = biological target: Glutamate NMDA receptor; experiment: Ability of compound to displace [3H]TCP from rat brain homogenates; format: tissue-based
[7] = biological target: Glutamate NMDA receptor; experiment: Binding affinity of compound at site labelled by [3H]TCP in guinea pig brain homogenates; format: tissue-based
[8] = species: Rattus norvegicus; experiment: as §1

T1 sequence (P23977 whole entry): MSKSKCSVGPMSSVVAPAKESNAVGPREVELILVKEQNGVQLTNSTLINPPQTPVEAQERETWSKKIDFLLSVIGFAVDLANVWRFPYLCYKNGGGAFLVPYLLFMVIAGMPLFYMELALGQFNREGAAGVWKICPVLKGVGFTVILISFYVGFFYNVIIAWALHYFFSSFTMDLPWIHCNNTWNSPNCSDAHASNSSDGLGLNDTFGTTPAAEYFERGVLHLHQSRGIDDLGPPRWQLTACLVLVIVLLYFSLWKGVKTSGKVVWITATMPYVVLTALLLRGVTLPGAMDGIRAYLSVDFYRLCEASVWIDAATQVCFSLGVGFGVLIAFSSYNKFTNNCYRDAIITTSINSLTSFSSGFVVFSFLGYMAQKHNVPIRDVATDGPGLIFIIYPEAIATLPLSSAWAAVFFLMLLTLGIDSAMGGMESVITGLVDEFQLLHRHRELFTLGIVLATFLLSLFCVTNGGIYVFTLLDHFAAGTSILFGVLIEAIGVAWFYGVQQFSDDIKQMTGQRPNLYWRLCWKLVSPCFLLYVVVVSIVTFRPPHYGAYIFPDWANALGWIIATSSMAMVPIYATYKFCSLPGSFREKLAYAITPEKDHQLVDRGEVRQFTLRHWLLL

Compound	IC50 [1] [nM]	IC50 [2] [nM]	IC50 [3] [nM]	Ratio [4]	Ki [5] [µM]	Ki [6] [µM]	Ki [7] [µM]	IC50 [8] [nM]
c1ccc2sc(C3(N4CCCCC4)CCCCC3)cc2c1	9	0.66	41	4.6	> 10			
c1ccc2sc(C3(N4CCCCCC4)CCCCCC3)cc2c1	252	67	386	1.5		> 10		
c1ccc2sc(C3(N4CCCC4)CCCCCC3)cc2c1	27	13	52	1.9		> 10		
NC1(c2cc3ccccc3s2)CCCCC1	78	123	684	8.8			> 10	
c1ccc2sc(C3(N4CCCCCC4)CCCCC3)cc2c1	43	18	36	0.84			> 10	
NC1(c2cc3ccccc3s2)CCCCCC1	550	416	1340	2.4		> 10		
c1ccc2sc(C3(N4CCCC4)CCCCC3)cc2c1	11	6.7	12	1.1			> 10	
c1ccc2sc(C3(N4CCCCC4)CCCC3)cc2c1	24	15	76	3.2			> 10	
c1ccc2sc(C3(N4CCCCC4)CCCCCC3)cc2c1	55	19	111	2		> 10		
COC(=O)[C@H]1[C@@H](OC(=O)c2ccccc2)C[C@@H]2CC[C@H]1N2C [COCAINE]								138
c1ccc2sc(C3(N4CCCCCC4)CCCC3)cc2c1	132	21	62	0.47			> 10	
c1ccc2sc(C3(N4CCCC4)CCCC3)cc2c1	19	13	26	1.4			> 10	
NC1(c2cc3ccccc3s2)CCCC1	148	630	933	6.3		> 10		

From ChEMBL document CHEMBL1126651, “Synthesis and biological evaluation of 1-[1-(2-benzo[b]thienyl)cyclohexyl]piperidine homologues at dopamine-uptake and phencyclidine- and sigma-binding sites” (J Med Chem, 1993)
